# STAT3 activator: IL-6 driven STAT3 reporter potentiators, primary screen, U3A cells, luciferase, luminescence, MLSCN library; IL-6 STAT3-luciferase reporter; 100% = signal with IL-6 EC80 alone; activation (% of control), % at 5.6 µM; hit rate 0.91% among 190,000;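 active means activation above the screen-wide mean of compound activation plus 3 SD, cut at about 130% in these data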;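 further: 0% = background luminescence of wells with medium and substrate only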
#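 Material: human STAT1-deficient U3A cells with stable STAT3-luciferase reporter / Probe or stimulus: IL-6 stimulus at 33 ng/mL final / Schedule: 1 h compound pre-exposure, 6 h IL-6 stimulation, 37 °C / Technique: luminescence / Read-out basis: percent of IL-6-only median luminescence / Control set: IL-6-only high control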
# STAT1 inh: STAT1 signaling inhibitors, primary screen, cell-based, HTS, luciferase reporter; inhibition, % at 5.5 µM; hit rate 0.35% among 200,000; AID 920, 2007; NIH 3T3 STAT1-luciferase reporter, IFN-gamma, luminescence;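 active means inhibition above a set limit, the mean inhibition across all tested compounds plus 3 SD, cut at about 34% in these data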;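 further: 0% = IFN-gamma with DMSO and 100% = IFN-gamma with 300 µM nifuroxazide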
# APP 5'UTR act: activators of APP 5'UTR luciferase reporter, primary screen, SH-SY5Y cells; SH-SY5Y APP 5'UTR luciferase reporter, luminescence; zero percent = DMSO vehicle wells; activation, % at 2 µM; hit rate 1% among 190,000; AID 1276, 2008;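 active means activation above a set limit, based on mean plus 3 SD of controls, cut at about 140% in these data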
# STAT3 inh: IL-6 driven STAT3 reporter inhibitors, primary screen, U3A cells, luciferase, luminescence, MLSCN library; IL-6 STAT3-luciferase reporter; host cell line lacks STAT1; inhibition, % at 5.5 µM; hit rate 0.89% among 190,000; AID 862, 2007;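 active means inhibition above the mean inhibition across all screened compounds plus 3 SD, cut at about 44% in these data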;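 further: 0% = DMSO only wells and 100% = 100 µM nifuroxazide control wells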
# STAT1 activator: STAT1 signaling activators, primary screen, cell-based, HTS, luciferase reporter | hit rate 2.6% among 200,000 | activation (% of control), % at 5.5 µM | NIH 3T3 STAT1-luciferase reporter, IFN-gamma, luminescence; 100% = IFN-gamma alone, no compound;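 active means activation above the screen-wide mean activation plus 3 SD, cut at about 130% in these data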;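 further: raw ratio to IFN-gamma control signal so 100% means no change and 0% no light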
# NF-kB neuron act: activators of NF-kB expression in neurons, primary screen, cell-based, HTS; human neuronal cells, NF-kB reporter expression; active compounds read high; fold change at 12.5 µM; hit rate 1.6% among 190,000; in the data active means fold change above about 3.3
# An asterisk follows results filed as active; · = no result shown. Hits are enriched below; roughly 4.9% of the tested compounds scored in any of these assays.
SMILES,STAT3 activator,STAT1 inh,APP 5'UTR act,STAT3 inh,STAT1 activator,NF-kB neuron act
COc1ccc(NC(=O)/C=C/c2cccc(F)c2)cn1,101,-53,135*,-1,147*,3.8*
O=C(NNC1=NCCCCC1)Nc1cccc(Cl)c1,104,-40,58,2,136*,1.1
COc1ccc(-c2cc(-c3cc(F)ccc3O)[nH]n2)cc1OC,106,-6,136*,2,106,2.9
CC(=O)Nc1ccc(N2C(=O)CSC2c2ccccc2[N+](=O)[O-])cc1 (configuration not stated),97,-7,6,9,104,1.1
CCCC(=O)Nc1nc(-c2ccc(OC)cc2)cs1,97,-24,-9,6,123,1.9
Cc1ccc(NC(=O)c2csc(-c3ccccc3)c2C)cc1,19,63*,216*,104*,43,0.78
CCOCC(=O)Nc1cc(Cl)c(OC)cc1OC,85,-8,7,20,105,1.2
CC(/C=N\NC(=O)c1ccc(C)nc1)=C\c1ccccc1,93,0,-12,12,100,1.3
CC(C)N=C1NN=C(c2cccs2)CS1,107,-38,103,-7,134*,3.5*
O=C(NNc1c2ccccc2nc2ccccc12)c1cccc(O)c1,94,3,2,7,97,0.3
Cc1ncoc1C(=O)Nc1ncc([N+](=O)[O-])s1,76,-47,78,36,142*,2.4
C/C(=N\NC(=O)c1csc(C)c1C)c1ccco1,79,-19,78,26,117,3.7*
CN(C)S(=O)(=O)c1ccc2nc(NC(=O)c3cccnc3)sc2c1,106,-27,83,-5,121,1.6
COc1ccccc1C1=NC(c2ccc(F)cc2)N=C1C (configuration not stated),103,-35,17,8,131*,1.8
O=C(Nc1nc(-c2ccccn2)cs1)C1CC(=O)N(c2ccc3c(c2)OCCO3)C1 (configuration not stated),117,4,-12,-23,97,0.44
Cc1nccn1CCCNCc1c(C(=O)N2CCCCCCC2)nc2ccc(Cl)cn12,99,-1,16,12,100,0.85
C/C(=N\Nc1nc2ccccc2s1)c1ccc2c(c1)OCO2,101,-23,47,-4,121,3.4*
O=C(N/N=C/c1ccc[nH]1)c1ccc(COc2cccc3cccnc23)cc1,42,-15,-46,70*,114,·
Cc1ccn2cc(CSc3ccccc3)nc2c1,94,-33,172*,11,131*,6.3*
O=C(O)c1cccc(NC(=S)N/N=C/c2ccccc2OCc2cccc(Br)c2)c1,91,-2,12,12,103,1.2
C=CCc1ccc(OCCn2cccc2C=O)c(OC)c1,98,-53,40,13,147*,1.7
COc1cc(SC)ccc1C(=O)Nc1ccc(Cl)cn1,18,80*,148*,100*,26,1.4
O=C(Nc1nnc(-c2ccco2)s1)C1CC1,92,-28,16,12,125,2
O=C(/C=C/c1ccccc1)c1ccccn1,108,-18,10,1,116,1.2
N#Cc1ccccc1NC(=O)c1ccc2c(Cl)c3c(nc2c1)CCCC3,105,-22,92,-6,120,3.1
SMILES,STAT3 activator,STAT1 inh,APP 5'UTR act,STAT3 inh,STAT1 activator,NF-kB neuron act
COc1ccc(N/C=C\C(=O)c2ccc3c(c2)OCO3)cc1,73,-13,75,30,112,8.4*
C=CCSc1nc2ccccc2n1C(=O)/C=C/c1ccc(OC)c(OC)c1,109,7,-8,-5,93,0.99
CN(c1ccc(C(=O)NCCc2ccccc2)cc1)S(C)(=O)=O,111,-37,92,-14,141*,2.8
CCNc1nnc(-c2ccc(C)cc2)o1,100,-17,43,3,116,1.9
COC(=O)c1cccc(NC(=S)NCCC2=CCCCC2)c1,59,27,20,53*,76,1.1
CCOc1ccc(/C=C/C(=O)Nc2ccc(OC)cc2[N+](=O)[O-])cc1,83,2,8,22,98,0.88
Cc1cc(C(=O)COC(=O)c2ccc(Br)o2)c(C)n1Cc1ccco1,112,-18,56,-5,115,1.1
Cc1cc(C(=O)COC(=O)c2ccc(O)cc2)c(C)n1-c1ccccc1F,90,-30,185*,13,126,1.3
CC(/C=N/NC(=O)CSc1nc(C)cc(C)n1)=C\c1ccccc1,110,-3,14,-8,103,0.98
Cc1cc(O)c(NC(=O)c2cc([N+](=O)[O-])ccc2Cl)cc1C,134*,-8,-11,-40,106,1.5
CC(=O)Oc1c(S(=O)(=O)c2ccccc2)c(C)nn1C(C)(C)C,121,3,-2,-23,97,1.2
O=C(Nc1nc2ccc([N+](=O)[O-])cc2s1)C1CCCO1 (configuration not stated),92,-38,62,11,136*,2.2
Cc1ccc(C(=O)Nc2cccc(C(=O)N3CCOCC3)c2)cc1,105,-6,63,-3,105,2.1
O=C(Nc1ccccc1O)c1ccc(NS(=O)(=O)c2cccc3cccnc23)cc1,·,6,47,·,94,12*
O=C(O)CCNC(=O)C12CC3CC(CC(C3)C1)C2,103,5,5,-3,96,1.3
O=C(/C=C/c1ccccc1)NCCC1=CCCCC1,112,-54,44,-12,148*,2.9
CC(C)c1nnc(NC(=O)C2CCCO2)s1 (configuration not stated),109,-14,0,-9,111,1.3
O=C(NCC1CCCN(Cc2ccccc2F)C1)c1cccc(C(F)(F)F)c1 (configuration not stated),102,11,18,2,89,0.76
O=C(COC(=O)c1cc(=O)c2ccccc2o1)Nc1ccc2ccccc2c1,103,9,-13,-3,92,1.2
O=c1c(Cc2c(F)cccc2Cl)c(O)ccn1CCCn1ccnc1,98,-3,1,8,100,1
CC(=O)C1=C(C)OC(N)=C(C#N)C1c1cc2cc(C)c(C)cc2nc1Cl (configuration not stated),178*,5,30,-94,96,1.1
O=C(Nc1cc(C(F)(F)F)ccc1N1CCCCC1)c1ccco1,103,-5,-11,0,103,1.3
CC(C(=O)N1CCCc2ccccc21)N1C(=O)c2ccccc2C1=O (configuration not stated),102,6,14,1,95,1.4
Cc1[nH]c2ccccc2c1CCC(N)=O,105,-7,-12,-2,106,1.7
